Screening results from PubChem BioAssay.
This is a sample that favours compounds with a hit; in the whole collection about 3.9% have one here.
STAT1 inh-1: reduces IFN-gamma driven STAT1 reporter signal | NIH 3T3 STAT1-luciferase reporter, luminescence | inhibition, % at 5.5 µM | hit rate 0.35% among 200,000;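 active = inhibition above a set limit, the mean inhibition across all tested compounds plus 3 SD, cut at about 34% in these data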;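 also: 0% = IFN-gamma with DMSO and 100% = IFN-gamma with 300 µM nifuroxazide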
STAT3 activator: STAT3 signaling activation | AID 871 | U3A cells, IL-6 STAT3-luciferase reporter, luminescence; 100% = signal with IL-6 EC80 alone | hit rate 0.91% among 190,000 | activation (% of control), % at 5.6 µM;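 active = activation above the screen-wide mean of compound activation plus 3 SD, cut at about 130% in these data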;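 also: 0% = background luminescence of wells with medium and substrate only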
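Material: STAT3-luciferase reporter U3A cells. Controls: IL-6-treated wells, 100% activation. Read-out: % activation versus median of IL-6-stimulated wells. Probe or stimulus: IL-6 stimulus at 33 ng/mL final. Timing: compound 1 h, then IL-6 6 h at 37 °C. Signal: reporter luminescence signal.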
STAT1 activator: STAT1 signaling activation; hit rate 2.6% among 200,000; AID 932; NIH 3T3 STAT1-luciferase reporter, IFN-gamma, luminescence; 100% = IFN-gamma alone, no compound; activation (% of control), % at 5.5 µM;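 active = activation above the screen-wide mean activation plus 3 SD, cut at about 130% in these data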;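 also: raw ratio to IFN-gamma control signal so 100% means no change and 0% no light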
Pf gamet viab: kills late stage P. falciparum gametocytes. P. falciparum stage V gametocytes, ATP luminescence, 24 h. hit rate 0.065% among 150,000. inhibition, % at 10.9 µM;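 active = inhibition above the mean plus 3 SD of compounds within the control limits, set per campaign, cut at about 38% in these data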;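 also: 0% = DMSO wells and 100% = medium only without gametocytes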
NF-kB neuron act: raises NF-kB expression in human neuronal cells; NF-kB reporter expression; stronger effect = higher value; fold change at 12.5 µM; hit rate 1.6% among 190,000; AID 1239; in the data active = fold change above about 3.3
APP 5'UTR act: activates APP 5'UTR luciferase reporter. SH-SY5Y APP 5'UTR luciferase reporter, luminescence; zero percent = DMSO vehicle wells. hit rate 1% among 190,000. activation, % at 2 µM;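 active = activation above a set limit, based on mean plus 3 SD of controls, cut at about 140% in these data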
STAT1 inh-2: STAT1 inhibition, confirmation assay | NIH 3T3 STAT1-luciferase reporter, IFN-gamma, luminescence | hit rate 55% among 200 | shares compounds with STAT1 inh-1 | inhibition, % at 5.5 µM | AID 1263;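 active = triplicate mean inhibition exceeding the hit cutoff computed for the primary STAT1 screen, cut at about 35% in these data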;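 also: 0% = DMSO with IFN-gamma and 100% = 300 µM nifuroxazide with IFN-gamma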
NFkB inh STAT1ct: counter-screen for STAT1 inhibitors: NF-kappaB inhibition; shares compounds with STAT1 inh-1; HEK293T NF-kB luciferase reporter, TNF-alpha induced, luminescence; inhibition, % at 5.7 µM; hit rate 30% among 200;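 active = inhibition above the mean of solvent-only control wells plus 3 SD of those wells, cut at about 15% in these data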;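 also: 0% = DMSO with TNF-alpha and 100% = MG-132 control with TNF-alpha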
STAT3 inh STAT1c: STAT3 inhibition in STAT1 inhibitor counter-screen. shares compounds with STAT1 inh-1. U3A cells, IL-6 STAT3 luciferase reporter, luminescence; cells lacking STAT1. inhibition, % at 5.7 µM. hit rate 20% among 200;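 active = inhibition above the mean of solvent-only control wells plus 3 SD, set per campaign, cut at about 25% in these data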;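 also: 0% = IL-6 plus DMSO and 100% = IL-6 plus nifuroxazide control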
* marks the source's active call; other numbers are inactive results.

COCCNC(=O)c1cc2c(-c3ccccc3F)nn(C)c2s1 was read as STAT1 inh-1 -2, STAT3 activator 91, STAT1 activator 100, NF-kB neuron act 1.2 and APP 5'UTR act 32.
For CCn1ncc(C(=O)Nc2cc(C)on2)c1C the results were STAT1 inh-1 -17, STAT3 activator 91, STAT1 activator 115, Pf gamet viab -3, NF-kB neuron act 1.6 and APP 5'UTR act 23.
Screening Cc1ccc(C(=O)Nc2cccc(N(C)S(C)(=O)=O)c2)cc1S(=O)(=O)Nc1ccccc1 returned STAT1 inh-1 40*, STAT3 activator 86, STAT1 activator 65, NF-kB neuron act 0.68, APP 5'UTR act 6, STAT1 inh-2 34*, NFkB inh STAT1ct 7 and STAT3 inh STAT1c 9.
Screening CCCCCCC(=O)N(O)C1CC(=O)N(Cc2ccccc2)C1=O (stereo not given) returned STAT1 inh-1 35*, STAT3 activator 83, STAT1 activator 68, Pf gamet viab -1, NF-kB neuron act 1.4, APP 5'UTR act 0, STAT1 inh-2 30, NFkB inh STAT1ct 11 and STAT3 inh STAT1c 22.
`CCOC(=O)N1CCN(C(=O)c2ccc(NC(=O)c3ccc(C)cc3)cc2)CC1` gave STAT1 inh-1 68*, STAT3 activator 93, STAT1 activator 37, Pf gamet viab -3, NF-kB neuron act 0.8, APP 5'UTR act -10, STAT1 inh-2 61*, NFkB inh STAT1ct 0 and STAT3 inh STAT1c 11.
For CC1=NN(c2nc3ccccc3[nH]2)C(=O)/C1=C/N(C)C the results were STAT1 inh-1 41*, STAT3 activator 78, STAT1 activator 61, NF-kB neuron act 0.85, APP 5'UTR act 28, STAT1 inh-2 -92, NFkB inh STAT1ct -3 and STAT3 inh STAT1c -15.
Screening C#Cc1ccc([C@@H]2C=C(C(=O)OCC=C)O[C@H](OCC)[C@H]2CCCO)cc1 returned STAT1 inh-1 37*, STAT1 activator 67, NF-kB neuron act 0.86, APP 5'UTR act -6, STAT1 inh-2 22, NFkB inh STAT1ct -1 and STAT3 inh STAT1c 2.
`CCOc1ccc(-c2csc(Cn3c(CN4CCN(C)CC4)nc4ccccc4c3=O)n2)cc1` gave STAT1 inh-1 30, STAT3 activator 98, STAT1 activator 73, Pf gamet viab 8, NF-kB neuron act 0.62 and APP 5'UTR act 3.
COCCn1c(C)cc(C(=O)COc2ccc(C)nc2[N+](=O)[O-])c1C was read as STAT1 inh-1 36*, STAT3 activator 76, STAT1 activator 66, Pf gamet viab 11, NF-kB neuron act 0.46, APP 5'UTR act -2, STAT1 inh-2 -15, NFkB inh STAT1ct 11 and STAT3 inh STAT1c 2.
O=C(CCNc1cc(Cl)cc(Cl)c1)c1cccs1 was read as STAT1 inh-1 2, STAT3 activator 112, STAT1 activator 99, NF-kB neuron act 1.2 and APP 5'UTR act 15.
Screening C#Cc1ccc([C@H]2C=C(C(=O)OCC=C)O[C@@H](OCC)[C@@H]2CCCO)cc1 returned STAT1 inh-1 56*, STAT1 activator 49, Pf gamet viab 7, NF-kB neuron act 0.99, APP 5'UTR act 9, STAT1 inh-2 36*, NFkB inh STAT1ct 2 and STAT3 inh STAT1c -17.
`O=C(CCC1CCCN(Cc2cccc(Cl)c2)C1)NCc1ccccc1F` (stereo not given) gave Pf gamet viab -1.
`Cc1ccc(Nc2nc(CSc3nnc(-c4cccs4)o3)cs2)cc1` gave STAT1 inh-1 -14, STAT3 activator 104, STAT1 activator 113, Pf gamet viab -66, NF-kB neuron act 1.6 and APP 5'UTR act 9.
`CCn1c(=O)c2cc(C(=O)N3CCCC3)sc2c2ccccc21` gave STAT1 inh-1 56*, STAT1 activator 48, NF-kB neuron act 0.77, APP 5'UTR act 25, STAT1 inh-2 47*, NFkB inh STAT1ct 10 and STAT3 inh STAT1c -21.
`Oc1cccc(/C=N/Nc2cccc3cccnc23)c1` gave STAT1 inh-1 49*, STAT3 activator 89, STAT1 activator 53, Pf gamet viab -3, NF-kB neuron act 8.9*, APP 5'UTR act 227*, STAT1 inh-2 32, NFkB inh STAT1ct -12 and STAT3 inh STAT1c -61.
Screening COc1ccc2[nH]c3c(=O)n4c(nc3c2c1)SCCC4 returned STAT1 inh-1 37*, STAT3 activator 83, STAT1 activator 66, Pf gamet viab 4, NF-kB neuron act 1.1, APP 5'UTR act 13, STAT1 inh-2 12, NFkB inh STAT1ct -4 and STAT3 inh STAT1c 17.
Screening CC1CCN(C(=O)c2ncn(Cc3ccccc3)c2C(=O)N2CCC(C)CC2)CC1 returned Pf gamet viab 10.
For O=C(COc1ccc([N+](=O)[O-])cc1)Nc1ccc(CN2CCOCC2)cc1 the results were STAT1 inh-1 0, STAT3 activator 94, STAT1 activator 98, Pf gamet viab -20, NF-kB neuron act 1.1 and APP 5'UTR act -5.
Screening COc1ccccc1Nc1nc(-c2c(C)nc3ncccn23)cs1 returned STAT1 inh-1 39*, STAT3 activator 68, STAT1 activator 62, Pf gamet viab 7, NF-kB neuron act 0.97, APP 5'UTR act -3, STAT1 inh-2 36*, NFkB inh STAT1ct 5 and STAT3 inh STAT1c 30*.
Screening NS(=O)(=O)c1ccc(CCNC(=O)c2ccc(C#CC3(O)CCCCC3)cc2)cc1 returned STAT1 inh-1 52*, STAT3 activator 87, STAT1 activator 52, Pf gamet viab -19, NF-kB neuron act 0.32, APP 5'UTR act 1, STAT1 inh-2 -16, NFkB inh STAT1ct 8 and STAT3 inh STAT1c -30.
Screening COc1ccc(C(=O)O/N=C(\N)Cc2ccc([N+](=O)[O-])cc2)c(OC)c1 returned Pf gamet viab -7.
For COc1ccc(C2=NN(c3ccccc3)C(c3ccc(OC)c(OC)c3)C2)cc1 (stereo not given) the results were Pf gamet viab 0.
Screening COc1ccc(-c2cc(C(F)(F)F)nc(S(=O)(=O)CCCC(=O)Nc3cccc(O)c3)n2)cc1OC returned STAT1 inh-1 38*, STAT3 activator 102, STAT1 activator 64, Pf gamet viab -7, NF-kB neuron act 1.7, APP 5'UTR act 12, STAT1 inh-2 39*, NFkB inh STAT1ct -7 and STAT3 inh STAT1c -44.
Screening CC(C)c1cc(C(C)C)c(S(=O)(=O)N2CCNCC2)c(C(C)C)c1 returned Pf gamet viab -7.
